Results taken from ChEMBL document CHEMBL4354837 (J Med Chem, 2020).
Activity calls are given as the source filed them. The rule behind the calls is not given here. Square brackets hold non-standard residues; d marks the D form. Peptide text beside a SMILES is read from it.

Key:
[1] = molecular target: Melanocortin receptor 3 (Mus musculus) (UniProt P33033); assay: Agonist activity at mouse melanocortin receptor 3 expressed in HEK293 cells assessed as stimulation of cAMP accumulation at 100 uM incubated for 2 hrs by cAMP Alpha-screen assay relative to control; assay type: functional, cell-based
Sequence of Melanocortin receptor 3 (Mus musculus) (P33033 whole entry): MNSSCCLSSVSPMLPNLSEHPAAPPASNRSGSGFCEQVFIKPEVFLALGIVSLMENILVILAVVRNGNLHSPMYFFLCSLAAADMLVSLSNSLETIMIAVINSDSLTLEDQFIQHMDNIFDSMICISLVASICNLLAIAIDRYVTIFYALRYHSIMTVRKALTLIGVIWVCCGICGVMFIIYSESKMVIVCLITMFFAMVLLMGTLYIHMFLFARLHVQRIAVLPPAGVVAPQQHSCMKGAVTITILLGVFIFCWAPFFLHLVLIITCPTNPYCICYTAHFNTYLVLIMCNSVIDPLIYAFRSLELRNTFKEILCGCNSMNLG

[2] = molecular target: Melanocortin receptor 4 (Mus musculus) (UniProt P56450); assay: Agonist activity at mouse melanocortin receptor 4 expressed in HEK293 cells assessed as stimulation of cAMP accumulation at 100 uM incubated for 2 hrs by cAMP Alpha-screen assay relative to control; assay type: functional, cell-based
Sequence of Melanocortin receptor 4 (Mus musculus) (P56450 whole entry): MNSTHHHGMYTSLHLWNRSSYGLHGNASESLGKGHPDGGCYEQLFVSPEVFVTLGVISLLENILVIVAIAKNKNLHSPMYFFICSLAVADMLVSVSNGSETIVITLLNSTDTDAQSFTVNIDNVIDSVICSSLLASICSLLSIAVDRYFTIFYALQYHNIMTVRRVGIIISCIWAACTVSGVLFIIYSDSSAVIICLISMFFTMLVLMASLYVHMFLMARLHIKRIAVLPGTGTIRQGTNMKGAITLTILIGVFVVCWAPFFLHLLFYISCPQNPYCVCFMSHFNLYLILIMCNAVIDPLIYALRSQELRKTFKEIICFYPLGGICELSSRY

Melanocortin receptor 5 [3] = molecular target: T1, Melanocortin receptor 5 (Mus musculus, UniProt P41149); assay: Agonist activity at mouse melanocortin receptor 5 expressed in HEK293 cells assessed as stimulation of cAMP accumulation incubated for 2 hrs by cAMP Alpha-screen assay; assay type: functional, cell-based
T1 sequence (P41149 whole entry): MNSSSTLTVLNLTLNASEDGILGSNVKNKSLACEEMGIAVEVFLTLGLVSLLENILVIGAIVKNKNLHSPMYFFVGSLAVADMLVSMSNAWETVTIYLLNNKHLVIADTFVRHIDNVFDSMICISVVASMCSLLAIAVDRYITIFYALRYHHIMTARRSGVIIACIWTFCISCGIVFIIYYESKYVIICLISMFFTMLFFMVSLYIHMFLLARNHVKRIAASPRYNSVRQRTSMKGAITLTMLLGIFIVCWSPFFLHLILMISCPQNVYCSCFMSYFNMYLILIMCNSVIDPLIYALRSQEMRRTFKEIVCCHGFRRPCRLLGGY

Melanocortin receptor 4 [4] = molecular target: T2, Melanocortin receptor 4 (Homo sapiens, UniProt P32245); assay: Inverse agonist activity at human melanocortin receptor 4 expressed in HEK293 cells assessed as inhibition of basal cAMP accumulation incubated for 2 hrs by cAMP Alpha-screen assay; assay type: functional, cell-based
T2 sequence (P32245 whole entry): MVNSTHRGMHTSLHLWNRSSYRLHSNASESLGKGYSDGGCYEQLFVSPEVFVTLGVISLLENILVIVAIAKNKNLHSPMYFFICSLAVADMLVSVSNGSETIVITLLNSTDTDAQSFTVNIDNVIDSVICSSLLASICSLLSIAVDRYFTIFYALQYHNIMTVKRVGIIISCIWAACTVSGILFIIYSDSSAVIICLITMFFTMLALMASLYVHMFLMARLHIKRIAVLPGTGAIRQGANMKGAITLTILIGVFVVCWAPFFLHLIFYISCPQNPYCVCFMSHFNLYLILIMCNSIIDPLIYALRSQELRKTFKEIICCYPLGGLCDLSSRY
How it was run: (§1)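 AlphaScreen cAMP assay in stably transfected HEK293 cells, with 10,000 cells/well in IBMX-containing HBSS/HEPES buffer pH 7.4. Peptide alone, up to 100 μM, 2 h at room temperature in the dark, then 2 h lysis/detection. Inverse agonism taken as percent decrease of cAMP from basal, relative to maximal NDP-MSH signal, at 100 μM. Duplicates, three independent experiments.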

[5] = molecular target: Melanocyte-stimulating hormone receptor (Mus musculus) (UniProt Q01727); assay: Agonist activity at mouse melanocortin receptor 1 expressed in HEK293 cells assessed as stimulation of cAMP accumulation at 100 uM incubated for 2 hrs by cAMP Alpha-screen assay relative to control; assay type: functional, cell-based
Sequence of Melanocyte-stimulating hormone receptor (Mus musculus) (Q01727 whole entry, looked up): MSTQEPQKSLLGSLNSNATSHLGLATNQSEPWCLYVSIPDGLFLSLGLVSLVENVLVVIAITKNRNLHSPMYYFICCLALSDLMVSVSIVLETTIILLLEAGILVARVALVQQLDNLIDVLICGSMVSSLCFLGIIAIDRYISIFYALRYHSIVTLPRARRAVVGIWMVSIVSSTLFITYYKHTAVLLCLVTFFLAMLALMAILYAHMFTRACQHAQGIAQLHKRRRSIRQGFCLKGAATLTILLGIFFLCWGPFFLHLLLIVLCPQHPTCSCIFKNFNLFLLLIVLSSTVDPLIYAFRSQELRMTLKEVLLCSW

Melanocortin receptor 3 [6] = molecular target: T3, Melanocortin receptor 3 (Mus musculus, UniProt P33033); assay: Antagonist activity at mouse melanocortin receptor 3 expressed in HEK293 cells assessed as inhibition of NDP-MSH-induced cAMP accumulation incubated for 2 hrs by cAMP Alpha-screen assay based Schild analysis; assay type: functional, cell-based; details: read-out: pA2 (converted)
T3 sequence (P33033 whole entry): as the sequence (P33033 whole entry) above
How it was run: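 NDP-MSH (10−6 to 10−12) plus antagonist at 10,000, 5,000, 1,000 and 500 nM, 2 h dark at room temperature. AlphaScreen cAMP read after lysis/bead step 2 h. Schild pA2; duplicates, at least three independent experiments.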

Melanocortin receptor 4 [7] = molecular target: T2, Melanocortin receptor 4; assay: Ratio of IC50 for MDE6-82-3c to IC50 for test compound for displacement of [125I]-NDP-MSH from human melanocortin receptor 4 expressed in HEK293 cell membranes incubated for 1 hr by automatic gamma counting method
How it was run: (§2)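 Cells washed, lysed 10 min with 0.1 M NaOH/1% Triton X-100, then gamma-counted. Specific binding defined with unlabelled NDP-MSH and normalized to it. Duplicate wells, two experiments. IC50 by non-linear fit. Fold difference taken relative to the Asn-parent macrocycle control.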

Melanocortin receptor 3 [8] = molecular target: T3, Melanocortin receptor 3; assay: Agonist activity at mouse melanocortin receptor 3 expressed in HEK293 cells assessed as stimulation of cAMP accumulation incubated for 2 hrs by cAMP Alpha-screen assay; assay type: functional, cell-based
[9] = molecular target: Melanocortin receptor 4 (Mus musculus) (UniProt P56450); assay: Ratio of IC50 for MDE6-82-3c to IC50 for test compound for displacement of [125I]-NDP-MSH from mouse melanocortin receptor 4 expressed in HEK293 cell mebranes incubated for 1 hr by automatic gamma counting method; how it was run: as §2
[10] = molecular target: Melanocyte-stimulating hormone receptor (Mus musculus, UniProt Q01727); assay: Displacement of [125I]-NDP-MSH from mouse melanocortin receptor 1 expressed in HEK293 cell mebranes incubated for 1 hr by automatic gamma counting method; assay type: cell-based; how it was run: as §2
Sequence of Melanocyte-stimulating hormone receptor (Q01727 whole entry): as the sequence (Q01727 whole entry, looked up) above

Melanocortin receptor 5 [11] = molecular target: T1, Melanocortin receptor 5; assay: Displacement of [125I]-NDP-MSH from mouse melanocortin receptor 5 expressed in HEK293 cell mebranes incubated for 1 hr by automatic gamma counting method; assay type: cell-based
Melanocortin receptor 3 [12] = molecular target: T3, Melanocortin receptor 3; assay: Displacement of [125I]-NDP-MSH from mouse melanocortin receptor 3 expressed in HEK293 cell mebranes incubated for 1 hr by automatic gamma counting method; assay type: cell-based
Melanocortin receptor 4 [13] = molecular target: Melanocortin receptor 4 (Mus musculus, UniProt P56450); assay: Agonist activity at mouse melanocortin receptor 4 expressed in HEK293 cells assessed as stimulation of cAMP accumulation incubated for 2 hrs by cAMP Alpha-screen assay; assay type: functional, cell-based
Sequence of Melanocortin receptor 4 (Mus musculus, UniProt P56450) (P56450 whole entry): as the sequence (P56450 whole entry) above

[14] = molecular target: Melanocortin receptor 5 (Mus musculus) (UniProt P41149); assay: Inverse agonist activity at mouse melanocortin receptor 5 expressed in HEK293 cells assessed as inhibition of basal cAMP accumulation incubated for 2 hrs by cAMP Alpha-screen assay relative to control; assay type: functional, cell-based; details: concentration not given here; how it was run: as §1
Sequence of Melanocortin receptor 5 (Mus musculus) (P41149 whole entry): as the sequence (P41149 whole entry) above

Melanocortin receptor 5 [15] = molecular target: T1, Melanocortin receptor 5; assay: Antagonist activity at mouse melanocortin receptor 5 expressed in HEK293 cells assessed as inhibition of NDP-MSH-induced cAMP accumulation incubated for 2 hrs by cAMP Alpha-screen assay based Schild analysis; assay type: functional, cell-based; details: read-out: pA2 (converted)
[16] = molecular target: Melanocyte-stimulating hormone receptor (Mus musculus) (UniProt Q01727); assay: Ratio of IC50 for MDE6-82-3c to IC50 for test compound for displacement of [125I]-NDP-MSH from mouse melanocortin receptor 1 expressed in HEK293 cell mebranes incubated for 1 hr by automatic gamma counting method; how it was run: as §2
[17] = molecular target: Melanocortin receptor 5 (Mus musculus) (UniProt P41149); assay: Inverse agonist activity at mouse melanocortin receptor 5 expressed in HEK293 cells assessed as inhibition of basal cAMP accumulation at 100 uM incubated for 2 hrs by cAMP Alpha-screen assay relative to control; assay type: functional, cell-based; how it was run: as §1

| Compound | Activity [1] [%] | Activity [2] [%] | EC50 (Melanocortin receptor 5 [3]) [µM] | Activity (Melanocortin receptor 4 [4]) | Activity [5] [%] | Kb (Melanocortin receptor 3 [6]) [µM] | Ratio IC50 (Melanocortin receptor 4 [7]) | EC50 (Melanocortin receptor 3 [8]) [µM] | Ratio IC50 [9] | IC50 [10] [µM] | IC50 (Melanocortin receptor 5 [11]) [µM] | IC50 (Melanocortin receptor 3 [12]) [µM] | EC50 (Melanocortin receptor 4 [13]) [µM] | inhibition [14] [%] | Kb (Melanocortin receptor 5 [15]) [µM] | Ratio IC50 [16] | inhibition [17] [%] |
| --- | --- | --- | --- | --- | --- | --- | --- | --- | --- | --- | --- | --- | --- | --- | --- | --- | --- |
| CC(C)[C@@H]1NC(=O)[C@H](CN)NC(=O)[C@H](Cc2ccccc2)NC(=O)[C@H](Cc2ccccc2)NC(=O)[C@H](CCCNC(=N)N)NC(=O)[C@@H]2CCCN2C(=O)[C@H]2CCCN2C(=O)[C@H](Cc2ccccc2)NC1=O | 27 | 37 | > 100 | Active | 79 |  |  |  |  |  |  |  |  |  |  |  |  |
| C[C@@H]1NC(=O)[C@H](CC(N)=O)NC(=O)[C@H](Cc2ccccc2)NC(=O)[C@H](Cc2ccccc2)NC(=O)[C@H](Cc2c[nH]cn2)NC(=O)[C@@H]2CCCN2C(=O)[C@H]2CCCN2C(=O)[C@H](Cc2ccccc2)NC1=O |  |  | > 100 | Active | 23 | > 10 | 300 | > 100 | 300 | > 100 | > 100 | > 100 | > 100 |  |  |  |  |
| C[C@@H]1NC(=O)[C@H](CC(N)=O)NC(=O)[C@H](Cc2ccccc2)NC(=O)[C@H](Cc2ccccc2)NC(=O)[C@H](CCCNC(=N)N)NC(=O)[C@@H]2CCCN2C(=O)[C@H]2CCCN2C(=O)[C@H](Cc2ccccc2)NC1=O |  |  |  |  |  |  |  |  |  |  |  |  |  | 10 |  |  |  |
| C[C@@H]1NC(=O)[C@H](CN)NC(=O)[C@H](Cc2ccccc2)NC(=O)[C@H](Cc2ccccc2)NC(=O)[C@H](CCCNC(=N)N)NC(=O)[C@@H]2CCCN2C(=O)[C@H]2CCCN2C(=O)[C@H](Cc2ccccc2)NC1=O |  |  |  | Active |  |  |  |  |  |  |  |  |  | 15 |  |  |  |
| C[C@@H]1NC(=O)[C@H](CC(N)=O)NC(=O)[C@H](Cc2ccccc2)NC(=O)[C@H](Cc2ccccc2)NC(=O)[C@H](CS)NC(=O)[C@@H]2CCCN2C(=O)[C@H]2CCCN2C(=O)[C@H](Cc2ccccc2)NC1=O (cyclo(PCFFNAF[dP])) |  |  |  | inactive | 46 | > 10 | 300 | > 100 | 90 |  | > 100 | > 100 | > 100 |  | > 10 | 3 | 32 |
